# Screening data from PubChem BioAssay.
# Most compounds without a hit are left out; they make up all but 3.7% or so of the library.
# NCF1 inh: p47phox/p22phox peptide binding inhibitors, primary screen, biochemical, uHTS, NADPH oxidase regulatory subunit; Neutrophil cytosol factor 1 (Homo sapiens), P14598; fluorescence polarization, 2 h; 220,000 tested, 0.53% active; inhibition, % at 24.7 µM;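 note: 0% = p47phox with labelled peptide and 100% = labelled peptide alone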
# RBBP9 inhibitor: human RBBP9 inhibitors, primary screen, biochemical, fluorescence polarization, FP-Rh probe, HTS; Serine hydrolase RBBP9 (Homo sapiens), O75884; recombinant RBBP9; inhibition, % at 7.94 µM; 220,000 tested, 0.2% active; AID 1515, 2009;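 active = inhibition above the campaign mean of all tested compounds plus 3 SD, cut at about 14% in these data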;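 note: plate controls were DMSO wells with RBBP9 for no effect and wells lacking RBBP9 protein for full effect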
# Target sequence (O75884 whole entry, looked up): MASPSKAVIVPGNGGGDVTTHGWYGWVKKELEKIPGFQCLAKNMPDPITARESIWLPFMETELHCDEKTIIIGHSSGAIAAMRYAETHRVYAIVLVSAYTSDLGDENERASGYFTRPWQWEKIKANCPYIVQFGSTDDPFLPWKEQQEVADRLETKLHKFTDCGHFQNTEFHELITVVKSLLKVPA
#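 system = RBBP9 protein | input = RBBP9 at 2.5 µM in dispensed solution, before mixing | measured by = fluorescence polarization (mP), excitation 525 nm, emission 598 nm | incubation = enzyme-compound preincubation 30 min, then probe labeling 45 min, 25 °C | buffer or medium = Tris-NaCl-Pluronic buffer, pH 8.0 | compound = single dose 7.94 µM | also added = FP-Rh probe, 375 nM dispensing solution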
# EBV gp42 block: Epstein-Barr virus gp42 inhibitors, primary screen, biochemical, uHTS, fluorescence polarization. 220,000 tested, 0.42% active. Glycoprotein 42 (Epstein-Barr virus (strain AG876)), Q1HVG2. inhibition, % (tested at 21.74 µM). Fluorescence polarization binding assay, mP read-out; in the data active = inhibition above about 50%
# Target sequence (Q1HVG2 whole entry, looked up): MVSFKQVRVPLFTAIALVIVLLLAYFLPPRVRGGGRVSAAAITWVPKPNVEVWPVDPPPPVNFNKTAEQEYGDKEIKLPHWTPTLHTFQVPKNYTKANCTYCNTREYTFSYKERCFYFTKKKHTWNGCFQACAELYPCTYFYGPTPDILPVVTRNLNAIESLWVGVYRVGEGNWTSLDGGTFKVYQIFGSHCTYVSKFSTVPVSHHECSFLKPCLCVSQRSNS
# eIF4E 4G PPI: eIF4E–eIF4G protein interaction inhibitors, primary screen, biochemical, uHTS, TR-FRET, eIF4GI fragment. Eukaryotic translation initiation factor 4E (Mus musculus) + Eukaryotic translation …. TR-FRET eIF4E-eIF4GI(517-606) binding, 2 h. inhibition, % at 21.7 µM. 220,000 tested, 0.37% active. AID 782, 2007;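 note: 0% = full FRET control wells and 100% = background wells lacking eIF4GI fragment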
# WT yeast gro inh: growth inhibition of WT strain, primary screen, mitochondrial fusion inhibitor project, WT and mutant strains, chemical genetic; mitochondrial fusion phenotypic screen; inhibition, % at 10 µM; 190,000 tested, 2.1% active; AID 1362, 2008; in the data active = inhibition above about 58%; tested in S. cerevisiae
# 14-3-3 Bad PPI: inhibitors of 14-3-3 zeta/Bad binding, primary screen, biochemical, TR-FRET, bovine 14-3-3 zeta; TR-FRET 14-3-3zeta/Dy647-pBad peptide displacement, 1 h; 14-3-3 protein zeta/delta (Bos taurus), P63103; AID 781, 2007; 220,000 tested, 0.71% active; inhibition, % at 21.7 µM;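 active = inhibition above about 70%, limit read from the data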;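 note: 0% = full 14-3-3 plus peptide FRET controls and 100% = background without 14-3-3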
# * hit, by the source's call; · = not tested or not shown; [ ] = dose if it differs, or a comment.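 Rule for the calls, unless noted: active = inhibition above about 30% (limit read from the data); inactive = the rest.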
SMILES,NCF1 inh,RBBP9 inhibitor,EBV gp42 block,eIF4E 4G PPI,WT yeast gro inh,14-3-3 Bad PPI
O=C(O)COc1ccccc1/C=N/NC(=O)CSc1nnc(SCc2ccccc2)s1,-6,-7,-18,3,·,11
COc1ccc2c(c1)C1=C(CC2)C(c2ccc(C)cc2)NC(=S)N1 (stereo not drawn),-10,-5,0,2,80*,-13
COc1cc(/C=N/NC(=O)Nc2ccccc2)ccc1OC(C)=O,-1,1,4,15,-3,-6
CCc1ccc(OCC2c3cc(OC)c(OC)cc3CCN2C(=S)NC)cc1 (stereo not drawn),-3,-15,9,-2,75*,0
COc1cc(/C=C(\C#N)C(=O)c2c[nH]c3ccccc23)cc(OC)c1O,-198,-10,-151,25,0,10
Cc1cccc(CSc2nnc(CCNC(=O)OC(C)(C)C)o2)c1,-11,1,-10,-3,·,-7
CC(C)CC(=O)N1CCN(Cc2cccc(F)c2)CC1,-7,-5,-11,72*,-3,79*
O=c1c2ccccc2nc2n1CC/C2=C\c1ccccc1[N+](=O)[O-],-7,-2,66*,-7,27,-11
CCOCCCNC(=O)NC12CC3CC(CC(C3)C1)C2,-6,-6,-8,-4,58*,-8
O=S(=O)(NCCNc1ncc(C(F)(F)F)cc1Cl)C(F)(F)F,-8,-4,16,2,83*,-7
CN(C(=S)Nc1ccc(Oc2ccccc2)cc1)c1ccc(O)cc1,-6,-7,17,-2,49,-1
COc1cc(C(=O)N2CCN(Cc3ccccc3C(F)(F)F)CC2)cc(OC)c1OC,-2,-3,1,1,-2,35
COc1ccc(NC(=O)c2nc(C)n(-c3ccc([N+](=O)[O-])cc3)n2)cc1,-6,-1,-14,6,7,0
Cc1noc(C)c1C(=O)OCC(=O)C12CC3CC(CC(C3)C1)C2,-9,-7,9,0,-7,-12
CCOc1cccc(OCCCCn2ccnc2)c1,-16,-2,-20,36*,4,34
C=CCn1c(=O)[nH]c2nc3cc(N=CN(C)C)c(C)cc3nc2c1=O,-50,-4,118*,-3,·,-1
Clc1ccc2c(N/N=C/c3cccnc3)ccnc2c1,-16,-9,-8,-2,28,-7
N#Cc1nc(COc2ccc(F)cc2)oc1N1CCC(Cc2ccccc2)CC1,50*,-11,-21,3,0,10
O=C(COC(=O)c1ccc(S(=O)(=O)Nc2ccccc2)cc1)NCc1ccco1,-13,5,-12,-8,6,-8
O=C(O)c1ccc(N2C(=O)c3[nH]nc(-c4ccccc4)c3C2c2ccccc2)cc1 (stereo not drawn),-4,-6,-8,0,-2,-8
Cc1ccc(SCc2cn3cccnc3n2)cc1,-2,4,-12,1,32,2
COc1ccc(NC(=S)Nc2ccccc2SC)c(OC)c1,·,11,-4,2,3,2
COc1ccc(CN2CCN(S(=O)(=O)c3ccc(NC(C)=O)cc3)CC2)c(OC)c1OC,5,3,3,3,-5,28
C(=N\n1cnnc1)/c1ccc(N2CCOCC2)cc1,-18,-4,-17,4,3,10
CN(C1=NS(=O)(=O)c2ccccc21)c1ccc(OC(=O)c2ccncc2)cc1,4,-8,-19,0,-8,-6
SMILES,NCF1 inh,RBBP9 inhibitor,EBV gp42 block,eIF4E 4G PPI,WT yeast gro inh,14-3-3 Bad PPI
C=CCNCCOCCOc1ccc(C)cc1[N+](=O)[O-],-13,-5,-7,2,9,75*
CCn1cc(C(=O)NCC(C)C)c(=O)c2cc(F)c(N3CCN(C)CC3)cc21,-4,-8,-11,-4,·,0
Cc1ccc(S(=O)(=O)NCC(=O)N/N=C/c2ccccc2O)cc1,0,-3,-31,4,-16,-16
CC(=O)NCCc1c[nH]c2ccc(OCC(O)CNC(C)(C)C)cc12 (stereo not drawn),3,-2,-11,4,·,0
Cc1cc(C)n(-c2nnc3n2N=C(c2c[nH]c4ccccc24)CS3)n1,8,6,-31,6,4,-8
Cc1nn(-c2ccccc2)c(Cl)c1/C=N/Nc1ccc(S(=O)(=O)Nc2ccccc2C(=O)O)cc1[N+](=O)[O-],-20,-7,73*,26,20,88*[fluorescence artefact?]
CCOc1ccc2ncc(S(=O)(=O)c3ccccc3)c(N3CCN(c4ccc(OC)cc4)CC3)c2c1,-5,-5,1,-2,52,-14
Fc1ccc(COc2ccc(Br)cc2CNCc2ccncc2)cc1,-1,-6,-4,9,13,84*
O=C(Nc1cccc(C(=O)O)c1)/C(=C\c1ccccc1)NC(=O)c1cccc2ccccc12,122*,-1,7,-3,-4,-10
COc1ccc(O)c(N)c1,43*,7,-3,7,-12,6
COc1ccc(Cl)cc1S(=O)(=O)n1nnc2ccccc21,-6,0,3,12,6,46
COc1cccc(-c2cc(C(=O)Nc3cnn(Cc4ccccc4C)c3)no2)c1,70*,-8,-6,-8,6,5
Oc1ccccc1Nc1nc(NCc2ccccc2)c2ccccc2n1,-14,-9,15,1,86*,-7
CC(C)(O)C1Cc2cc(/C=C/C(=O)O)c(O)cc2O1 (stereo not drawn),85*,-2,-4,62*,-17,32
CCOC(=O)Cc1c(Sc2ccccc2)c2ccccc2n1C,1,-6,-1,1,66*,-1
O=C(CSc1nnc(C2COc3ccccc3O2)o1)Nc1nccs1 (stereo not drawn),37*,-7,-22,-1,-10,-2
C/C(=N\Nc1cccc2cccnc12)c1ccc(C)cc1,-10,-9,-5,1,74*,1
COc1ccc(C(=O)Nc2cnn(Cc3c(F)cccc3Cl)c2)cc1OC,-11,-10,-22,-6,·,9
COc1cccc(OC)c1C(=O)N1CCN(Cc2ccncc2)CC1,-5,-3,-12,1,-14,46
CCc1ccccc1-n1nnnc1-c1cnccc1C(F)(F)F,6,-9,-8,3,·,0
Cc1cc(C)c2sc(N(CCN(C)C)C(=O)c3c(F)cccc3F)nc2c1,-3,-3,-1,-3,62*,3
COc1cccc(NC(=S)N(CCc2ccc(OC)c(OC)c2)Cc2ccccn2)c1,-4,-11,3,0,-8,-5
